Experimental data reported in ChEMBL document CHEMBL1152892, “Synthesis and biological evaluation of 3,6-disubstituted [1,2,4]triazolo[3,4-b][1,3,4]thiadiazole derivatives as a novel class of potential anti-tumor agents” (Eur J Med Chem, 2009).
The source made the active and inactive calls. The calls are words filed in the database; no cut-off is given here.

Assays:
[1] = biological target: Cyclin-dependent kinase 1/cyclin B1 (Homo sapiens, UniProt P06493); assay: Inhibition of CDK1/Cyclin B; type: protein-complex assay
Chain of Cyclin-dependent kinase 1/cyclin B1 (P06493 whole entry): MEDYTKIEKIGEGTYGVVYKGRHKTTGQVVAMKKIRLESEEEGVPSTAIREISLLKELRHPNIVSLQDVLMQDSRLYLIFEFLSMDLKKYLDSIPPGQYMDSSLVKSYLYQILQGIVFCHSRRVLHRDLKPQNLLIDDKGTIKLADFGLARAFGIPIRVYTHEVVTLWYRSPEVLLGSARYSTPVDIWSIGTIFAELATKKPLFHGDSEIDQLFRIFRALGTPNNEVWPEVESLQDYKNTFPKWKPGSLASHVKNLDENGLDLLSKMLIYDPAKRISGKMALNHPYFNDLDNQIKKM
Chain of Cyclin-dependent kinase 1/cyclin B1 (P14635 whole entry, further chain): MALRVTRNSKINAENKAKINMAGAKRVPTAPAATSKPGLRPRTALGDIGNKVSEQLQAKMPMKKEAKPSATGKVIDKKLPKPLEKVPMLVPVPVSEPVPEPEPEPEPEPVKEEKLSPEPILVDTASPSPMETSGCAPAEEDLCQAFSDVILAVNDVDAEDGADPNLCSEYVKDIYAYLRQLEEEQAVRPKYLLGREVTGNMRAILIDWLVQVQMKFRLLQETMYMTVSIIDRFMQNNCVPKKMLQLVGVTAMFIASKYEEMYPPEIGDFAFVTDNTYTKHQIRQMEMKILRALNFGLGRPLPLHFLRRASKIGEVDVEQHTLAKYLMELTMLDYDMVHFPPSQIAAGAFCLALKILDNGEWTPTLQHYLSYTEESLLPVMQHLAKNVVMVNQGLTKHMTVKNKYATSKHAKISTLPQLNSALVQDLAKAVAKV

[2] = biological target: Cyclin-dependent kinase 2 (Homo sapiens, UniProt P24941); assay: Inhibition of CDK2/Cyclin A
[3] = Inhibition of CDK4/Cyclin D
MCF7 [4] = assay: Antitumor activity against human MCF7 cells assessed as cell growth at 10 uM after 48 hrs by sulforhodamine B assay; type: functional; settings: MCF7, 48 h, read-out: Activity
Summary of the method: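 NCI primary screen, single concentration 10^-5 M against MCF7, NCI-H460 and SF-268. Cells in RPMI 1640 with 5% FBS and 2 mM L-glutamine, seeded at 5000–40,000 cells/well by cell type, preincubated 24 h at 37 °C. Compound added at time zero, then 48 h incubation (5% CO2, 100% humidity). Growth read by sulforhodamine B optical density, reported as growth percentage.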

CCRF-CEM = assay: Cytotoxicity against human CCRF-CEM cells after 48 hrs by sulforhodamine B assay; type: functional
Summary of the method: (§1)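 NCI human tumor panel. Cells in RPMI 1640 with 5% FBS and 2 mM L-glutamine, 5000–40,000 cells/well by growth characteristics, 24 h preincubation at 37 °C. Compound added at time zero at five 10-fold dilutions, top concentration agent-dependent. Incubated 48 h (5% CO2, 100% humidity), then sulforhodamine B stain and plate-reader OD. GI50 and TGI are the concentrations giving 50% and total growth inhibition, in µM.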

[5] = Cytotoxicity against human […] cells after 48 hrs by sulforhodamine B assay; type: functional; summary of the method: as §1
SR = assay: Cytotoxicity against human SR cells after 48 hrs by sulforhodamine B assay; type: functional; summary of the method: as §1
HOP-62 = assay: Cytotoxicity against human HOP62 cells after 48 hrs by sulforhodamine B assay; type: functional; settings: HOP-62, 48 h; summary of the method: as §1
HOP-92 = assay: Cytotoxicity against human HOP92 cells after 48 hrs by sulforhodamine B assay; type: functional; settings: HOP-92, 48 h; summary of the method: as §1
NCI-H226 = assay: Cytotoxicity against human NCI-H226 cells after 48 hrs by sulforhodamine B assay; type: functional; settings: NCI-H226, 48 h; summary of the method: as §1
HCC 2998 = assay: Cytotoxicity against human HCC2998 cells after 48 hrs by sulforhodamine B assay; type: functional; summary of the method: as §1
HCT-116 [6] = assay: Cytotoxicity against human HCT116 cells after 48 hrs by sulforhodamine B assay; type: functional; summary of the method: as §1
HCT-15 = assay: Cytotoxicity against human HCT15 cells after 48 hrs by sulforhodamine B assay; type: functional; settings: HCT-15, 48 h; summary of the method: as §1
KM12 = assay: Cytotoxicity against human KM12 cells after 48 hrs by sulforhodamine B assay; type: functional; summary of the method: as §1
SF-268 = assay: Cytotoxicity against human SF268 cells after 48 hrs by sulforhodamine B assay; type: functional; summary of the method: as §1
SF-539 = assay: Cytotoxicity against human SF539 cells after 48 hrs by sulforhodamine B assay; type: functional; summary of the method: as §1
SNB-75 = assay: Cytotoxicity against human SNB75 cells after 48 hrs by sulforhodamine B assay; type: functional; summary of the method: as §1
UACC-62 = assay: Cytotoxicity against human UACC62 cells after 48 hrs by sulforhodamine B assay; type: functional; summary of the method: as §1
OVCAR-3 = assay: Cytotoxicity against human OVCAR-3 cells after 48 hrs by sulforhodamine B assay; type: functional; summary of the method: as §1
OVCAR-4 = assay: Cytotoxicity against human OVCAR4 cells after 48 hrs by sulforhodamine B assay; type: functional; summary of the method: as §1
A498 = assay: Cytotoxicity against human A498 cells after 48 hrs by sulforhodamine B assay; type: functional; summary of the method: as §1
ACHN = assay: Cytotoxicity against human ACHN cells after 48 hrs by sulforhodamine B assay; type: functional; summary of the method: as §1
CAKI-1 = assay: Cytotoxicity against human Caki1 cells after 48 hrs by sulforhodamine B assay; type: functional; settings: CAKI-1, 48 h; summary of the method: as §1
TK-10 = assay: Cytotoxicity against human TK10 cells after 48 hrs by sulforhodamine B assay; type: functional; settings: TK-10, 48 h; summary of the method: as §1
MCF7 [7] = assay: Cytotoxicity against human MCF7 cells after 48 hrs by sulforhodamine B assay; type: functional; settings: MCF7, 48 h; summary of the method: as §1
Hs-578T = assay: (§2) Cytotoxicity against human Hs 578T cells after 48 hrs by sulforhodamine B assay; type: functional; summary of the method: as §1
BT-549 = assay: Cytotoxicity against human BT549 cells after 48 hrs by sulforhodamine B assay; type: functional; settings: BT-549, 48 h; summary of the method: as §1
HCT-116 [8] = assay: Antitumor activity against human HCT116 cells xenografted in nude mouse; type: functional, cell-based
NCI-H322M = assay: Cytotoxicity against human NCI-H322M cells after 48 hrs by sulforhodamine B assay; type: functional; summary of the method: as §1
LOX IMVI = assay: Cytotoxicity against human LOXIMVI cells after 48 hrs by sulforhodamine B assay; type: functional; summary of the method: as §1
[9] = as §2; type: functional; summary of the method: as §1

Clc1ccc(OCc2nnc3sc(SSc4nn5c(COc6ccc(Cl)cc6)nnc5s4)nn23)cc1
IC50 [1]: 11 µM
IC50 [2]: 0.82 µM
IC50 [3]: 8 µM
growth at 10 µM (MCF7 [4]): 147%
GI50 (CCRF-CEM): 75.9 µM
GI50 [5]: 44.7 µM
GI50 (SR): 14.1 µM
GI50 (HOP-62): 66.1 µM
GI50 (HOP-92): 18.2 µM
GI50 (NCI-H226): 87.1 µM
GI50 (HCC 2998; HCC 2998, 48 h): 16.2 µM
pGI50 (HCT-116 [6]): inactive
GI50 (HCT-15): 87.1 µM
pGI50 (KM12): inactive
pGI50 (SF-268): inactive
pGI50 (SF-539): inactive
pGI50 (SNB-75): inactive
GI50 (UACC-62; UACC-62, 48 h): 44.7 µM
GI50 (OVCAR-3; OVCAR-3, 48 h): 35.5 µM
GI50 (OVCAR-4; OVCAR-4, 48 h): 46.8 µM
GI50 (A498; A498, 48 h): 28.8 µM
pGI50 (ACHN): inactive
GI50 (CAKI-1): 77.6 µM
GI50 (TK-10): 72.4 µM
GI50 (MCF7 [7]): 44.7 µM
pGI50 (Hs-578T): inactive
GI50 (BT-549): 47.9 µM
Activity (HCT-116 [8]): inactive

Nc1ccc(-c2nn3c(COc4ccc(Cl)cc4)nnc3s2)cc1
IC50 [1]: 6.5 µM
IC50 [2]: 0.33 µM
IC50 [3]: 2.1 µM
growth at 10 µM (MCF7 [4]): 128%
GI50 (CCRF-CEM): 10 µM
GI50 [5]: 77.6 µM
GI50 (SR): 91.2 µM
GI50 (HOP-62): 20.4 µM
GI50 (HOP-92): 97.7 µM
GI50 (NCI-H226): 7.24 µM
pGI50 (NCI-H322M): inactive
pGI50 (HCC 2998): inactive
GI50 (HCT-116 [6]; HCT-116, 48 h): 34.7 µM
GI50 (KM12; KM12, 48 h): > 100 µM
GI50 (SF-268; SF-268, 48 h): 46.8 µM
GI50 (SF-539; SF-539, 48 h): 34.7 µM
pGI50 (LOX IMVI): inactive
pGI50 (UACC-62): inactive
pGI50 (OVCAR-3): inactive
pGI50 (OVCAR-4): inactive
pGI50 (A498): inactive
GI50 (ACHN): 53.7 µM
GI50 (CAKI-1): 49 µM
GI50 (TK-10): 85.1 µM
GI50 (MCF7 [7]): 40.7 µM
GI50 [9]: 87.1 µM
Activity (HCT-116 [8]): inactive
